Converted amounts (≈) assume the structure as drawn. The source made the active and inactive calls. The rule behind the calls is not given here. Bounds are passed on as bounds.

The text below walks through data of ChEMBL document CHEMBL4842325, “Lanosterol 14α-demethylase (CYP51)/histone deacetylase (HDAC) dual inhibitors for treatment of Candida tropicalis and Cryptococcus neoformans infections” (Eur J Med Chem, 2021).

Test [1] relates to Candida tropicalis. The test can be described thus: microbe, parasite or virus in culture. Type of test: functional. To be noted: 5008, time 48 hrs.
For test [2], the system named is Candida tropicalis. The test can be described thus: microbe, parasite or virus in culture. The format is functional. To be noted: 3890, time 48 hrs.
Test [3] relates to Cryptococcus neoformans. Kind of test: microbe, parasite or virus in culture. The format is functional. To be noted: H99, time 72 hrs.
Test [4] concerns Candida albicans. Kind of test: Antifungal activity against fluconazole-sensitive Candida albicans SC5314 assessed as inhibition of fungal growth. The format is functional.
In test [5] the test system is Candida albicans. Kind of test: microbe, parasite or virus in culture. To be noted: 0304103. The format is functional.
In test [6] the test system is Candida albicans. The test can be described thus: microbe, parasite or virus in culture. Type of test: functional. To be noted: 7781.
Test [7] has as its system Candida albicans. Kind of test: microbe, parasite or virus in culture. To be noted: 4108. Type of test: functional.
The test system of test [8] is Candida albicans. Kind of test: Antifungal activity against fluconazole-sensitive Candida albicans 10061 assessed as inhibition of fungal growth. The format is functional.
The test system of test [9] is Candida albicans. Kind of test: Antifungal activity against fluconazole-sensitive Candida albicans 9770 assessed as inhibition of fungal growth. The format is functional.
The subject of test [10] is Cryptococcus neoformans. The test can be described thus: Antifungal activity against fluconazole-sensitive Cryptococcus neoformans H99 assessed as inhibition of cell proliferation at 2 to 8 ug/ml measured for 48 hrs by time growth curve assay. To be noted: dose 2-8 µg/ml. The format is functional, organism-based. The gist of the method:
(§1)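 Exponential-phase cells from YEPD resuspended in 3 mL fresh RPMI 1640 at 1 × 10⁵ cells/mL (C. tropicalis 5008) or 1 × 10⁶ cells/mL (C. neoformans H99). Compound at several concentrations; cultures shaken at 240 rpm, 30 °C. Growth read as OD₆₃₀ at 0, 6, 12, 24, 36 and 48 h. Done in triplicate.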

Test [11] deals with Candida tropicalis. Kind of test: Antifungal activity against Candida tropicalis 5008 assessed as inhibition of fungal filamentation by measuring reduction in hyphae formation at 8 ug/ml incubated for 7 hrs by cell inverted imaging microscopic analysis. The format is functional, organism-based. To be noted: dose 8.0 µg/ml. The gist of the method:
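C. tropicalis 5008 grown to exponential phase in YEPD, diluted to 1 × 10⁵ CFU/mL in spider medium and dosed at several concentrations, with an untreated group for comparison. Incubated 37 °C for 7 h. Cell morphology recorded on a live-cell inverted microscope.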

Test [12] deals with Cryptococcus neoformans. The test can be described thus: Inhibition of biofilm formation in Cryptococcus neoformans H99 at 8 ug/ml incubated for 24 hrs by XTT reduction assay. Type of test: functional, organism-based. To be noted: dose 8.0 µg/ml.
Test [13] deals with Cryptococcus neoformans. The test can be described thus: Downregulation of CAP10 gene expression in Cryptococcus neoformans H99 at 2 ug/ml measured after 24 hrs by qRT-PCR analysis. Type of test: functional. To be noted: dose 2.0 µg/ml. The method in brief:
(§2)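 Exponential-phase C. neoformans H99 inoculated into 50 mL YPD with compound. Incubated 35 °C for 24 h, then cultures ground in liquid nitrogen for RNA isolation. Transcript levels of capsule-associated genes quantified by RT-qPCR. Three independent experiments, mean ± SD, t-test.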
For orientation: Real-time PCR tracks product formation cycle by cycle.

Test [14] has as its system Cryptococcus neoformans. The test can be described thus: Downregulation of CAP59 gene expression in Cryptococcus neoformans H99 at 2 ug/ml measured after 24 hrs by qRT-PCR analysis. The format is functional. To be noted: dose 2.0 µg/ml. The method in brief:
as §2

Test [15] relates to Candida tropicalis. The test can be described thus: Downregulation of ERG11 mRNA expression in Candida tropicalis 5008 at 4 ug/ml measured after 24 hrs by qRT-PCR analysis. The format is functional. To be noted: dose 4.0 µg/ml. The method in brief: (§3)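 Exponential-phase C. tropicalis 5008 inoculated into 10 mL YPD with compound at several concentrations, DMSO as blank control. Incubated 35 °C for 24 h. Total RNA isolated on columns and reverse-transcribed. Real-time RT-PCR with ACT1 as internal control. Mean of 3 independent assays ± SD.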

Test [16] deals with Candida tropicalis. Kind of test: Downregulation of CDR1 mRNA expression in Candida tropicalis 5008 at 4 ug/ml measured after 24 hrs by qRT-PCR analysis. To be noted: dose 4.0 µg/ml. The format is functional. The method in brief:
as §3

For test [17], the system named is Candida tropicalis. Kind of test: Downregulation of MDR1 mRNA expression in Candida tropicalis 5008 at 4 ug/ml measured after 24 hrs by qRT-PCR analysis. Type of test: functional. To be noted: dose 4.0 µg/ml. The gist of the method:
as §3

In test [18] the test system is Cryptococcus neoformans. The test can be described thus: Antifungal activity against Cryptococcus neoformans H99 infected in ICR mouse model assessed as reduction in fungal burden in brain at 20 mg/kg, po administered once a day for 5 days. To be noted: time 5.0 day. Type of test: functional, organism-based. The method in brief: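 Immunosuppression by intraperitoneal cyclophosphamide 24 h before infection. Infected on day 0 by intravenous 2 × 10⁵ CFU C. neoformans H99. Oral treatment once daily for 5 consecutive days, starting 24 h post infection; saline group as blank. Brains taken on day 6 and homogenized, dilutions plated on SDA at 35 °C for 48 h. Colonies counted for burden; groups compared by ANOVA.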

For test [19], the system named is Cryptococcus neoformans. The test can be described thus: Inhibition of capsule formation in Cryptococcus neoformans H99 assessed as reduction in capsule size at 50 ug/ml incubated for 24 hrs by laser scanning confocal microscopic analysis. The format is functional. To be noted: dose 50.0 µg/ml. The gist of the method:
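Exponential-phase C. neoformans H99 from YEPD resuspended in PBS at 1 × 10⁷ cells/mL. Suspension placed in wells with FBS plus DMEM and compound at several concentrations; untreated group as control. Kept 24 h at 37 °C under 10% CO₂. Cells mixed with India ink and imaged by confocal microscopy at 63×, 10 random fields. Whole-cell and cell-body diameters measured to derive capsule size.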

Test [20] relates to Candida tropicalis. The test can be described thus: Antifungal activity against fluconazole-resistant Candida tropicalis 5008 assessed as inhibition of cell proliferation at 32 ug/ml measured for 48 hrs by time growth curve assay. The format is functional, organism-based. To be noted: dose 32.0 µg/ml. The gist of the method: as §1
Test [21] in a line: Inhibition of HDAC in Candida tropicalis 5008 using Boc-Lys(Ac)-AMC as substrate preincubated with protoplast for 12 hrs followed by incubation with substrate for 6 hrs by fluorimetric assay. The method in brief:
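Whole-cell assay on C. tropicalis 5008, 100 mg wet weight of exponential-phase cells. Cell wall removed with snailase to give protoplasts, which were dispersed in PBS. Protoplasts incubated with compound at 35 °C for 12 h. Boc-Lys(Ac)-AMC then added to a final 30 µM and incubated 37 °C for 6 h. Stop solution added, 37 °C for 2 h. Fluorescence read at Ex 360/Em 460 nm and converted to HDAC inhibition rate.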

For `OC(Cn1cncn1)(Cn1cncn1)c1ccc(F)cc1F` [FLUCONAZOLE], the MIC80 in test [1] was > 64 µg/mL; in test [2], 0.5 µg/mL (≈ 1.63 µM); in [3] it was 2 µg/mL (≈ 6.53 µM); in test [4] it was 0.5 µg/mL (≈ 1.63 µM); in test [5], > 64 µg/mL; in test [6], > 64 µg/mL. In addition, the MIC80 in [7], in test [8] and in test [9] was > 64 µg/mL in each case. Moreover, the outcome in test [10], in [11], in test [18] and in [20] was Active. The inhibition result in test [12], in test [15], in test [16], in test [17] and in test [19] was “Active” throughout. Further, the inhibition entry in [13] and in [14] was “inactive” throughout.
`O=C(Cc1ccc(OCCCOc2ccc(CN3CCN(CC(O)(Cn4cncn4)c4ccc(F)cc4F)CC3)cc2)cc1)NO` (stereo unspecified): the MIC80 was found to be 32 µg/mL (≈ 50.3 µM) in test [1]; 2 µg/mL (≈ 3.14 µM) in test [2]; 4 µg/mL (≈ 6.28 µM) in test [3]; 4 µg/mL (≈ 6.28 µM) in test [4]; 32 µg/mL (≈ 50.3 µM) in test [5]; 4 µg/mL (≈ 6.28 µM) in test [6]. Also, the results for the MIC80 in [7], in test [8] and in test [9] were 32 µg/mL (≈ 50.3 µM), > 64 µg/mL and > 64 µg/mL, respectively.
The IC50 is the concentration at which inhibition is half-maximal. A high value points to weaker potency in that assay. As to `O=C(CCCCCCC(=O)Nc1ccccc1)NO` [VORINOSTAT], in test [21], 3.56 µM corresponded to half-maximal inhibition (IC50).
As to `O=C(CCCCOc1ccc(CN2CCN(CC(O)(Cn3cncn3)c3ccc(F)cc3F)CC2)cc1)NO` (stereo unspecified), the MIC80 came out at 4 µg/mL (≈ 7.34 µM) in [1]; 2 µg/mL (≈ 3.67 µM) in test [2]; 8 µg/mL (≈ 14.7 µM) in [3]; 1 µg/mL (≈ 1.84 µM) in test [4]; 8 µg/mL (≈ 14.7 µM) in [5]; 4 µg/mL (≈ 7.34 µM) in test [6]. Also, the results for the MIC80 in test [7], in test [8] and in test [9] were 32 µg/mL (≈ 58.8 µM), > 64 µg/mL and > 64 µg/mL, respectively.
Consider `O=C(Cc1ccc(OCCCCCCN2CCN(CC(O)(Cn3cncn3)c3ccc(F)cc3F)CC2)cc1)NO` (stereo unspecified), for which the MIC80 in test [1] was found to be 4 µg/mL (≈ 6.98 µM); in test [2], 2 µg/mL (≈ 3.49 µM); in test [3] it was 16 µg/mL (≈ 27.9 µM); in [4] it was 16 µg/mL (≈ 27.9 µM); in test [5], 16 µg/mL (≈ 27.9 µM); in [6], 4 µg/mL (≈ 6.98 µM). The MIC80 in test [7], in test [8] and in [9] was 16 µg/mL (≈ 27.9 µM) each time.
With `O=C(Cc1ccc(OCCCCN2CCN(CC(O)(Cn3cncn3)c3ccc(F)cc3F)CC2)cc1)NO` (stereo unspecified), the MIC80 was > 64 µg/mL in test [1]; 32 µg/mL (≈ 58.8 µM) in test [2]; 32 µg/mL (≈ 58.8 µM) in test [3]; > 64 µg/mL in [4]; 32 µg/mL (≈ 58.8 µM) in test [5]; > 64 µg/mL in test [6]. The MIC80 in test [7], in test [8] and in [9] was > 64 µg/mL each time.
On to `O=C(Cc1ccc(OCCCCCN2CCN(CC(O)(Cn3cncn3)c3ccc(F)cc3F)CC2)cc1)NO` (stereo unspecified), for which the MIC80 is > 64 µg/mL in test [1]; 4 µg/mL (≈ 7.16 µM) in test [2]; 32 µg/mL (≈ 57.3 µM) in test [3]; 32 µg/mL (≈ 57.3 µM) in test [4]; > 64 µg/mL in [5]; > 64 µg/mL in test [6]. The MIC80 in test [7], in [8] and in test [9] was > 64 µg/mL each time.
